Measurements from ChEMBL document CHEMBL1126834, “Chemistry, binding affinities, and behavioral properties of a new class of "antineophobic" mitochondrial DBI receptor complex (mDRC) ligands” (J Med Chem, 1993).

How the values were obtained:
[1] = biological target: T1, Gastrin/cholecystokinin type B receptor (Rattus norvegicus, UniProt P30553); experiment: Inhibitory activity by measuring its ability to displace [3H]L-365260 from cholecystokinin receptor in rat brain; assay type: tissue-based
T1 sequence (P30553 whole entry): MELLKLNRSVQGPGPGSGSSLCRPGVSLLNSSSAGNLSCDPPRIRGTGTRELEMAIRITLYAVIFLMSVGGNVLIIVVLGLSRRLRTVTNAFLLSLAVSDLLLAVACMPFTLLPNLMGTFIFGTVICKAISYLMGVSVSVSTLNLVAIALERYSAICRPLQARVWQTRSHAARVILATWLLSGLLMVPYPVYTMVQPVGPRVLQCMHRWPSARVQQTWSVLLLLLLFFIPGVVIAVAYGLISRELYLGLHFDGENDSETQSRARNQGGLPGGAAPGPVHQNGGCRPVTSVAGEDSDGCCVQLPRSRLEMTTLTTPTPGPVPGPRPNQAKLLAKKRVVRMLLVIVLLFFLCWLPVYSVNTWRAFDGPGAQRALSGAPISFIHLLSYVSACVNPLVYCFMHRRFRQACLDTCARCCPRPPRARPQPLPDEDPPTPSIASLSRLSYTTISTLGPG

[2] = Inhibitory activity by measuring its ability to displace [3H]spiperone from dopamine or serotonin 5-HT-1 receptors in rat brain; assay type: tissue-based
[3] = biological target: GABA-A receptor; anion channel; experiment: Inhibitory activity at GABA A receptor, measured by the ability to displace [35S]TBPS from GABA A receptor in rat brain; assay type: tissue-based
[4] = biological target: Adrenergic receptor alpha; experiment: Inhibitory activity by measuring its ability to displace [3H]WB-4101 from alpha-adrenergic receptor in rat brain; assay type: tissue-based
[5] = Tested for inhibitory activity by measuring its ability to displace [3H]AMPA from glutamate (non-NMDA) receptor in rat brain; assay type: tissue-based
[6] = Inhibitory activity by measuring its ability to displace [3H]glycine from glycine receptor in rat brain; assay type: tissue-based
[7] = Inhibitory activity at GABA B receptor, measured by the ability to displace [3H]baclofen from GABA B receptor in rat brain; assay type: tissue-based
Glutamate NMDA receptor = experiment: Inhibitory activity by measuring its ability to displace [3H]-MK-801 from glutamate(NMDA) receptor in rat brain; assay type: tissue-based
Translocator protein = Translocator protein (Rattus norvegicus, UniProt P16257); experiment: Binding affinity against mitochondrial DBI complex (peripheral benzodiazepine receptor) using primary cultures of glial cells
How it was run: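 Glia from cerebella of 8-day-old Sprague–Dawley rat pups, trypsin-dissociated and grown 14 days (~95% astroglia). Cells lysed in 50 mM Hepes pH 7.4, 4 μg protein per tube. Incubated with [3H]4'-chlorodiazepam and competitor for 90 min at 4 °C, then filtered. Nonspecific binding defined with 10 μM 4'-chlorodiazepam. Triplicate competition curves; IC50 by nonlinear regression, converted to Ki (Bylund–Yamamura).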

[8] = biological target: GABA-A receptor; anion channel; experiment: Inhibitory activity at GABA A receptor, measured by the ability to displace [3H]flumazenil from GABA A receptor in rat brain; assay type: tissue-based
[9] = biological target: Adrenergic receptor alpha; experiment: Inhibitory activity by measuring its ability to displace [3H]clonidine from alpha-adrenergic receptor in rat brain; assay type: tissue-based
Cannabinoid receptor 1 = Cannabinoid receptor 1 (Rattus norvegicus, UniProt P20272); experiment: Inhibitory activity, measured by displacement [3H]CP-55940 from cannabinoid receptor (CB1) in rat brain; assay type: tissue-based
[10] = biological target: GABA-A receptor; anion channel; experiment: Inhibitory activity at GABA A receptor, measured by the ability to displace [3H]zolpidem from GABA A receptor in rat brain; assay type: tissue-based
[11] = biological target: GABA-A receptor; anion channel; experiment: Inhibitory activity at GABA A receptor, measured by the ability to displace [3H]GABA from GABA A receptor in rat brain; assay type: tissue-based
Adrenergic receptor beta = Adrenergic receptor beta (Rattus norvegicus, UniProt P18090+P10608+P26255); experiment: Inhibitory activity by measuring its ability to displace [125I]pindolol from beta-adrenergic receptor in rat brain; assay type: tissue-based
[12] = biological target: Serotonin 2 (5-HT2) receptor (Rattus norvegicus); experiment: Inhibitory activity by measuring its ability to displace [3H]ketanserin from serotonin receptor in rat brain
[13] = biological target: Sigma receptor (Rattus norvegicus); experiment: Tested for inhibitory activity by measuring its ability to displace [3H]3-PPP from sigma receptor in rat brain
Opioid receptor = Opioid receptor (Rattus norvegicus, UniProt P33533+P34975+P33535); experiment: Inhibition of [3H]naxolone binding to opiate receptors in rat brain; assay type: tissue-based

Chain of Cannabinoid receptor 1 (P20272 whole entry): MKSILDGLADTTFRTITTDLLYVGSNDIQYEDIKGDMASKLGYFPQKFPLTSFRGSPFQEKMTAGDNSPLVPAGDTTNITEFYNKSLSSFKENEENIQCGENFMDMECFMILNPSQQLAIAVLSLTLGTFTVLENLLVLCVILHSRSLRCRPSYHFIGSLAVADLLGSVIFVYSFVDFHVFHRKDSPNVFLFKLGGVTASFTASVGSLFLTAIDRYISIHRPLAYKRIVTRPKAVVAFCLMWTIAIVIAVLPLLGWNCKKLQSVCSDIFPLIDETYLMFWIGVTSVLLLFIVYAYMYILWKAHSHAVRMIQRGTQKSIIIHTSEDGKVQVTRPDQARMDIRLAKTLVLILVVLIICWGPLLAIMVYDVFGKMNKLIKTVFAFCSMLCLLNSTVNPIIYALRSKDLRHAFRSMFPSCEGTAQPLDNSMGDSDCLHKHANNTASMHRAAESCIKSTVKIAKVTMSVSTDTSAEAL
Chain of Translocator protein (P16257 whole entry, looked up): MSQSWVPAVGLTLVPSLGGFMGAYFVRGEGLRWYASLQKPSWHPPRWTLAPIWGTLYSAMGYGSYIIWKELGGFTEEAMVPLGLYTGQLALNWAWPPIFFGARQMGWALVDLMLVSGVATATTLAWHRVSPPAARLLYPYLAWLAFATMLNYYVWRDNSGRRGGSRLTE

## CCCCCCN(C)C(=O)Cc1c(-c2ccc(F)cc2)[nH]c2ccccc12
[1]
  IC50: > 1000 nM
[2]
  IC50: > 1000 nM
[3]
  IC50: > 1000 nM
[4]
  IC50: > 1000 nM
[5]
  IC50: > 1000 nM
[6]
  IC50: > 1000 nM
[7]
  IC50: > 1000 nM
Glutamate NMDA receptor
  IC50: > 1000 nM
Translocator protein
  Ki: 135 nM
[8]
  IC50: > 1000 nM
[9]
  IC50: > 1000 nM
Cannabinoid receptor 1
  IC50: > 1000 nM
[10]
  IC50: > 1000 nM
[11]
  IC50: > 1000 nM
Adrenergic receptor beta
  IC50: > 1000 nM

## Cc1ccc(-c2[nH]c3ccc(C)cc3c2CC(=O)N(C)C)cc1
[1]
  IC50: > 1000 nM
[2]
  IC50: > 1000 nM
[3]
  IC50: > 1000 nM
[4]
  IC50: > 1000 nM
[5]
  IC50: > 1000 nM
[6]
  IC50: > 1000 nM
[7]
  IC50: > 1000 nM
Glutamate NMDA receptor
  IC50: > 1000 nM
Translocator protein
  Ki: 150 nM
[8]
  IC50: > 1000 nM
[9]
  IC50: > 1000 nM
Cannabinoid receptor 1
  IC50: > 1000 nM
[10]
  IC50: > 1000 nM
[11]
  IC50: > 1000 nM
Adrenergic receptor beta
  IC50: > 1000 nM

## O=C(Cc1c(-c2ccc(F)cc2)[nH]c2ccccc12)Nc1ccccc1Br
[1]
  IC50: > 1000 nM
[2]
  IC50: > 1000 nM
[3]
  IC50: > 1000 nM
[4]
  IC50: > 1000 nM
[5]
  IC50: > 1000 nM
[6]
  IC50: > 1000 nM
[7]
  IC50: > 1000 nM
Glutamate NMDA receptor
  IC50: > 1000 nM
Translocator protein
  Ki: 476 nM
[8]
  IC50: > 1000 nM
[9]
  IC50: > 1000 nM
Cannabinoid receptor 1
  IC50: > 1000 nM
[10]
  IC50: > 1000 nM
[11]
  IC50: > 1000 nM
Adrenergic receptor beta
  IC50: > 1000 nM

## CCCN(CCC)C(=O)Cc1c(-c2ccc(Cl)cc2)n(C)c2ccccc12
[1]
  IC50: > 1000 nM
[12]
  IC50: > 1000 nM
[2]
  IC50: > 1000 nM
[3]
  IC50: > 1000 nM
[4]
  IC50: > 1000 nM
[5]
  IC50: > 1000 nM
[6]
  IC50: > 1000 nM
[7]
  IC50: > 1000 nM
Glutamate NMDA receptor
  IC50: > 1000 nM
Translocator protein
  Ki: 340 nM
[8]
  IC50: > 1000 nM
[9]
  IC50: > 1000 nM
Cannabinoid receptor 1
  IC50: > 1000 nM
[10]
  IC50: > 1000 nM
[11]
  IC50: > 1000 nM
[13]
  IC50: > 1000 nM
Opioid receptor
  IC50: > 1000 nM
Adrenergic receptor beta
  IC50: > 1000 nM

## CCN(CC)C(=O)Cc1c(-c2ccccc2)[nH]c2ccccc12
[1]
  IC50: > 1000 nM
[2]
  IC50: > 1000 nM
[3]
  IC50: > 1000 nM
[4]
  IC50: > 1000 nM
[5]
  IC50: > 1000 nM
[6]
  IC50: > 1000 nM
[7]
  IC50: > 1000 nM
Glutamate NMDA receptor
  IC50: > 1000 nM
Translocator protein
  Ki: 156 nM
[8]
  IC50: > 1000 nM
[9]
  IC50: > 1000 nM
Cannabinoid receptor 1
  IC50: > 1000 nM
[10]
  IC50: > 1000 nM
[11]
  IC50: > 1000 nM
Adrenergic receptor beta
  IC50: > 1000 nM

## CCCN(CCC)C(=O)Cc1c(-c2ccccc2)[nH]c2cc(F)ccc12
[1]
  IC50: > 1000 nM
[12]
  IC50: > 1000 nM
[2]
  IC50: > 1000 nM
[3]
  IC50: > 1000 nM
[4]
  IC50: > 1000 nM
[5]
  IC50: > 1000 nM
[6]
  IC50: > 1000 nM
[7]
  IC50: > 1000 nM
Glutamate NMDA receptor
  IC50: > 1000 nM
Translocator protein
  Ki: 202 nM
[8]
  IC50: > 1000 nM
[9]
  IC50: > 1000 nM
Cannabinoid receptor 1
  IC50: > 1000 nM
[10]
  IC50: > 1000 nM
[11]
  IC50: > 1000 nM
[13]
  IC50: > 1000 nM
Opioid receptor
  IC50: > 1000 nM
Adrenergic receptor beta
  IC50: > 1000 nM

## CCCN(CCC)C(=O)Cc1c(-c2cccc(Cl)c2)[nH]c2ccccc12
[1]
  IC50: > 1000 nM
[2]
  IC50: > 1000 nM
[3]
  IC50: > 1000 nM
[4]
  IC50: > 1000 nM
[5]
  IC50: > 1000 nM
[6]
  IC50: > 1000 nM
[7]
  IC50: > 1000 nM
Glutamate NMDA receptor
  IC50: > 1000 nM
Translocator protein
  Ki: 678 nM
[8]
  IC50: > 1000 nM
[9]
  IC50: > 1000 nM
Cannabinoid receptor 1
  IC50: > 1000 nM
[10]
  IC50: > 1000 nM
[11]
  IC50: > 1000 nM
Adrenergic receptor beta
  IC50: > 1000 nM

## O=C1Cc2c(-c3ccccc3)[nH]c3cccc(c23)N1
[1]
  IC50: > 1000 nM
[12]
  IC50: > 1000 nM
[2]
  IC50: > 1000 nM
[3]
  IC50: > 1000 nM
[4]
  IC50: > 1000 nM
[5]
  IC50: > 1000 nM
[6]
  IC50: > 1000 nM
[7]
  IC50: > 1000 nM
Glutamate NMDA receptor
  IC50: > 1000 nM
[8]
  IC50: > 1000 nM
[9]
  IC50: > 1000 nM
Cannabinoid receptor 1
  IC50: > 1000 nM
[10]
  IC50: > 1000 nM
[11]
  IC50: > 1000 nM
[13]
  IC50: > 1000 nM
Opioid receptor
  IC50: > 1000 nM
Adrenergic receptor beta
  IC50: > 1000 nM
